Measurements published in paper PMC6279241 (Science signaling, 2018).

Assays:
PRC2 (Ezh1/2) = assay: Histone H3; format: cell-based, human; conditions: 92.1, 7 days GSK503, immunoblot
Procedure, shortened: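 92.1 cells were treated with GSK503 for 7 days, and histones were isolated with a purification kit. Samples ran on 15% SDS-PAGE, were blotted to PVDF, blocked in 5% milk/TBST, and detected with IRDye-coupled secondary antibodies. H3K27me3 densitometry was normalized to total H3 and compared with DMSO control. Three independent experiments.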

92.1 cells = assay: Block of FR-elicited re-differentiation; format: cell-based, human; conditions: 92.1, 7 days GSK503 and 3 days FR

SMILES: Cc1cc(C)c(CNC(=O)c2cc(-c3ccc(N4CCN(C)CC4)nc3)cc3c2c(C)cn3C(C)C)c(=O)[nH]1 [GSK503]
- Histone H3(Lys27) trimethylation (PRC2 (Ezh1/2)): reduced
- Ability of FR to re-differentiate cells (morphology and pigmentation) (92.1 cells): blocked
